Test results as given in ChEMBL document CHEMBL4261570, “Design, Synthesis and Preliminary Antimicrobial Evaluation of N-Alkyl Chain Tethered C-5 Functionalized Bis-Isatins” (Medchemcomm, 2017).
Calls of active or inactive are those of the source. No cut-off for these calls is given here.

What was measured:
[1] = system: Limosilactobacillus reuteri; experiment: Toxicity in Lactobacillus reuteri ATCC 23272 at 100 uM measured after overnight incubation by disc diffusion method; assay type: organism-based; conditions: in vivo
In short: (§1)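 Grown in Lactobacilli MRS at 37 °C under anaerobic conditions. Blank 6 mm discs were soaked 20 min at room temperature in a 100 μM working dilution in medium. Discs were placed on streaked agar alongside DMSO vehicle and antibiotic discs (levofloxacin, gentamicin), incubated overnight at 37 °C, and zones of inhibition measured in mm.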

[2] = system: Lactobacillus acidophilus; experiment: Toxicity in Lactobacillus acidophilus ATCC 43560 at 100 uM measured after overnight incubation by disc diffusion method; assay type: organism-based; conditions: in vivo; in short: as §1
[3] = system: Lacticaseibacillus rhamnosus; experiment: Toxicity in Lactobacillus rhamnosus ATCC 53103 at 100 uM measured after overnight incubation by disc diffusion method; assay type: organism-based, GG; conditions: in vivo; in short: as §1
Trichomonas vaginalis [4] = experiment: Antiparasitic activity against Trichomonas vaginalis assessed as parasite growth inhibition at 50 uM after 24 hrs by hemacytometer relative to control; assay type: functional; conditions: read-out: GI
In short: (§2)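 G3 strain cultured in TYM Diamond's medium in 15 mL tubes, with compound in DMSO. Controls were untreated and 0.1% DMSO. After 24 h, cells were counted by hemacytometer and normalized to the DMSO controls. Screening was at 50 μM. IC50 came from titrations of 5–40 μM with variable-slope regression, 4 independent trials on different days, and was then re-confirmed.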

Giardia intestinalis [5] = experiment: Antiparasitic activity against Giardia lamblia WB trophozoites assessed as parasite growth inhibition at 50 uM after 48 hrs by ATP bioluminescence-based CellTiter-Glo luminescent cell viability assay relative to control; assay type: functional; conditions: Giardia duodenalis; for inhibition of growth at 50 µM: read-out: GI
In short: (§3)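 Trophozoites kept axenically in TYI-S-33 with penicillin and streptomycin. Each well held 5000 trophozoites and was incubated 48 h at 37 °C under anaerobic conditions in a GasPak pouch. Read-out was CellTiter-Glo ATP luminescence. Controls were 0.5% DMSO vehicle and 30 μM metronidazole. Primary screen at 50 μM in duplicate; hits were those above 50% inhibition. EC50 came from triplicate 8-point series (0.39–50 μM) and dose-response curves.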

Entamoeba histolytica [6] = experiment: Antiparasitic activity against Entamoeba histolytica HM-1:IMSS trophozoites assessed as parasite growth inhibition at 50 uM after 48 hrs by ATP bioluminescence-based CellTiter-Glo luminescent cell viability assay relative to control; assay type: functional; conditions: for inhibition of growth at 50 µM: read-out: GI; in short: as §3
Escherichia coli = experiment: Toxicity in Escherichia coli K-12 MG1655 at 100 uM measured after overnight incubation by disc diffusion method; assay type: organism-based, K-12 substr. MG1655; conditions: in vivo
In short: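 Grown in Luria broth at 37 °C under aerobic conditions. Blank 6 mm discs were soaked 20 min at room temperature in a 100 μM working dilution in medium. Discs were placed on streaked agar alongside DMSO vehicle and antibiotic discs (levofloxacin, gentamicin), incubated overnight at 37 °C, and inhibition zones measured in mm.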

Trichomonas vaginalis [7] = experiment: Antiparasitic activity against Trichomonas vaginalis assessed as parasite growth inhibition after 24 hrs by hemacytometer; assay type: functional, organism-based; in short: as §2
Aspergillus parasiticus [8] = experiment: Antifungal activity against Aspergillus parasiticus NRRL5862 assessed as fungal growth at 500 uM after 48 hrs by microtiter plate liquid bioassay (reference value: 100%); assay type: functional
In short: (§4)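 A. parasiticus grown at 35 °C on PDA. Liquid assay in RPMI 1640, 3 × 104 to 5 × 10^4 CFU per mL, triplicate wells, 35 °C. Compounds in DMSO (<2% in media). No-treatment wells carry matched DMSO. Wells scored visually 0–4 versus the no-treatment control: 0 clear, 1 25%, 2 50%, 3 75%, 4 no reduction. Scoring follows CLSI M38-A.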

Saccharomyces cerevisiae [9] = experiment: Antifungal activity against Saccharomyces cerevisiae BY4741 assessed as fungal growth at 500 uM after 48 hrs by microtiter plate liquid bioassay (reference value: 100%); assay type: functional
Saccharomyces cerevisiae [10] = experiment: Antifungal activity against Saccharomyces cerevisiae BY4741 assessed as fungal growth at 500 uM after 24 hrs by microtiter plate liquid bioassay (reference value: 100%); assay type: functional
Aspergillus parasiticus [11] = experiment: Antifungal activity against Aspergillus parasiticus NRRL5862 assessed as fungal growth at 500 uM after 24 hrs by microtiter plate liquid bioassay (reference value: 100%); assay type: functional; in short: as §4
Entamoeba histolytica [12] = experiment: Antiparasitic activity against Entamoeba histolytica HM-1:IMSS trophozoites assessed as parasite growth inhibition after 48 hrs by ATP bioluminescence-based CellTiter-Glo luminescent cell viability assay; assay type: functional, organism-based; in short: as §3
Giardia intestinalis [13] = experiment: Antiparasitic activity against Giardia lamblia WB trophozoites assessed as parasite growth inhibition after 48 hrs by ATP bioluminescence-based CellTiter-Glo luminescent cell viability assay; assay type: functional, organism-based; conditions: Giardia duodenalis; in short: as §3
Naegleria fowleri = experiment: Antiparasitic activity against Naegleria fowleri KUL trophozoites assessed as parasite growth inhibition after 48 hrs by ATP bioluminescence-based CellTiter-Glo luminescent cell viability assay; assay type: functional, organism-based
In short: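 Strain KUL trophozoites cultured axenically in Nelson's medium with 10% FBS at 37 °C. Each well held 10 000 trophozoites, incubated under aerobic conditions without the anaerobe pouch. Read-out was CellTiter-Glo luminescence. Positive control was 50 μM amphotericin B. Hits were serially diluted in triplicate, 8 points from 0.39 to 50 μM, and EC50 was taken from dose-response curves.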

Saccharomyces cerevisiae [14] = experiment: Antifungal activity against Saccharomyces cerevisiae BY4741 assessed as decrease in fungal survival at 500 uM after 48 to 72 hrs by YPD plate-based assay; assay type: functional, organism-based
In short: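 At the end of the 500 μM SG-liquid microtiter assay, the entire well contents were spread onto YPD recovery plates. Plates were cultured a further 48 to 72 h at 30 °C to judge fungal survival.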

| Compound | Activity [1] | Activity [2] | Activity [3] | inhibition of growth at 50 µM (Trichomonas vaginalis [4]) | growth inhibition (GI) (Giardia intestinalis [5]) | growth inhibition (GI) (Entamoeba histolytica [6]) | Activity (Escherichia coli) | IC50 (Trichomonas vaginalis [7]) | Activity (Aspergillus parasiticus [8]) | inhibition of growth at 50 µM (Giardia intestinalis [5]) | inhibition of growth at 50 µM (Entamoeba histolytica [6]) | Activity (Saccharomyces cerevisiae [9]) | Activity (Saccharomyces cerevisiae [10]) | Activity (Aspergillus parasiticus [11]) | IC50 (Entamoeba histolytica [12]) | IC50 (Giardia intestinalis [13]) | IC50 (Naegleria fowleri) | Activity (Saccharomyces cerevisiae [14]) |
| --- | --- | --- | --- | --- | --- | --- | --- | --- | --- | --- | --- | --- | --- | --- | --- | --- | --- | --- |
| O=C1C(=O)N(CCCCN2C(=O)C(=O)c3cc(Br)ccc32)c2ccccc21 | Non-Toxic | Non-Toxic | Non-Toxic | 100% | inactive | inactive | Non-Toxic | 25 µM | – | – | – | – | – | – | – | – | – | – |
| O=C1C(=O)N(CCCCCBr)c2ccccc21 | Non-Toxic | Non-Toxic | Non-Toxic | 71.4% | – | – | Non-Toxic | – | 100% | 25.8% | 100% | 50% | 0% | 75 - 100% | 23 µM | – | – | – |
| O=C1C(=O)N(CCCN2C(=O)C(=O)c3cc(F)ccc32)c2ccccc21 | Non-Toxic | Non-Toxic | Non-Toxic | 100% | – | inactive | Non-Toxic | 12.5 µM | – | 100% | – | – | – | – | – | 28.8 µM | – | – |
| O=C1C(=O)N(CCCCCN2C(=O)C(=O)c3cc(Cl)ccc32)c2ccccc21 | Non-Toxic | Non-Toxic | Non-Toxic | 100% | – | – | Non-Toxic | – | – | 100% | 100% | – | – | – | – | 23.9 µM | 14.8 µM | – |
| O=C1C(=O)N(CCBr)c2ccccc21 | Non-Toxic | Non-Toxic | Non-Toxic | 62.5% | – | – | Non-Toxic | – | 100% | 47.2% | 7.23% | 75% | 25% | 75 - 100% | – | – | 23.6 µM | – |
| O=C1C(=O)N(CCCCCCCCBr)c2ccccc21 | Non-Toxic | Non-Toxic | Non-Toxic | 100% | – | inactive | Non-Toxic | – | 100% | 100% | – | 0% | 0% | 75 - 100% | – | 18.4 µM | – | inactive |
| O=C1C(=O)N(CCN2C(=O)C(=O)c3cc(Cl)ccc32)c2ccccc21 | Non-Toxic | Non-Toxic | Non-Toxic | 78.8% | – | – | Non-Toxic | 15 µM | 100% | 3.82% | 73.6% | 50% | 25% | 100% | – | – | 28.3 µM | – |
| O=C1C(=O)N(CCCCCN2C(=O)C(=O)c3cc(F)ccc32)c2ccccc21 | Non-Toxic | Non-Toxic | Non-Toxic | 100% | inactive | inactive | Non-Toxic | – | 100% | – | – | 75% | 50% | 100% | – | – | 27.3 µM | – |
| O=C1C(=O)N(CCCN2C(=O)C(=O)c3cc(Br)ccc32)c2ccccc21 | Non-Toxic | Non-Toxic | Non-Toxic | 100% | – | inactive | Non-Toxic | 3.72 µM | 100% | 19.3% | – | 50% | 25% | 100% | – | – | – | – |
| Cc1ncc([N+](=O)[O-])n1CCO [METRONIDAZOLE] | – | – | – | – | – | – | – | – | – | – | – | – | – | – | 5 µM | 6.4 µM | – | – |
| O=C1C(=O)N(CCCCCCBr)c2ccccc21 | Non-Toxic | Non-Toxic | Non-Toxic | 86.6% | – | inactive | Non-Toxic | – | 100% | 98.9% | – | 0% | 0% | 75 - 100% | – | 24.4 µM | – | inactive |
| O=C1C(=O)N(CCCCBr)c2ccccc21 | Non-Toxic | Non-Toxic | Non-Toxic | 89.8% | – | – | Non-Toxic | – | 100% | 20.9% | 8.47% | 50% | 0% | 75 - 100% | – | – | 14.5 µM | – |
